SKN-1 inh: blocks SKN-1 activity in C. elegans. 360,000 tested, 0.49% active. C. elegans VP596 Pgst-4::GFP/RFP ratio, acrylamide-induced, 24 h. inhibition, % at 21.8 µM. AID 624304;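 active = interference check ratio from 0.5 to 1.5 plus GFP to RFP signal ratio inhibition reaching or exceeding a fixed threshold, cut at about 30% in these data, passing the limit was not always enough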
MPTP block: blocks calcium-induced mitochondrial swelling | 360,000 tested, 1.4% active | isolated mouse mitochondria, Ca2+ swelling absorbance, 30 min | inhibition, % at 10 µM | AID 602449;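 active = inhibition of 50% or more, scaled per plate between neutral and stimulator controls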;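 also: 0% = DMSO wells given calcium and 100% = 1 mM EGTA wells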
MT1-MMP act inh: blocks activation of human MT1-MMP; AID 651647; GFP/RFP ratio change, % at 20 µM; HT1080 RFP-PRO-GFP cells, GFP/RFP ratio fluorescence, overnight; percent of plate control window, DMSO zero; 360,000 tested, 0.061% active;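 active = GFP/RFP ratio change of at least 30% with cell ATP level not reduced by more than half and red fluorescence within 50% of control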
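Assay system: HT1080 RFP-PRO-GFP cells. Benchmarks: DMSO vehicle wells and RFP-L50D-GFP reporter cell wells. Times: overnight cell settling, then overnight compound exposure, 37 °C, 5% CO2. Compound: 20 µM single dose, 1% DMSO. Read-out basis: GFP/RFP fluorescence ratio.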
ATG4B inh: inhibitors of human ATG4B cysteine protease. inhibition, % at 8.33 µM. 340,000 tested, 0.51% active. AID 504462. ATG4B cleavage of LC3-PLA2, NBD-HPC fluorescence, 1 h; in the data active = inhibition above about 40%
Target sequence (Q9Y4P1 whole entry, looked up): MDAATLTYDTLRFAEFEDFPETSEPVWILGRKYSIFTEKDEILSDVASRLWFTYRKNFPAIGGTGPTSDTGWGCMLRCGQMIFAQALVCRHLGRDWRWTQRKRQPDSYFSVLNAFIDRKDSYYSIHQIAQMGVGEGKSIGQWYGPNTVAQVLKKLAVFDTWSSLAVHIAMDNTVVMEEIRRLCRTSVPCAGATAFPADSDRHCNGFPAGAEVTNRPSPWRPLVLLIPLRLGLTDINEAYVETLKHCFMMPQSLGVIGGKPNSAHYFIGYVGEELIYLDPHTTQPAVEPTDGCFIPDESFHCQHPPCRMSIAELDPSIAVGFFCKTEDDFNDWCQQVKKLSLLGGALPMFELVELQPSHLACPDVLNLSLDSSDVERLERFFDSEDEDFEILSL
Rh123 counter: membrane potential counter-screen of mitochondrial pore inhibitors; shares compounds with MPTP block; isolated mitochondria, Rhodamine 123 fluorescence; inhibition, % at 10 µM; 5,000 tested, 78% active; in the data active = inhibition above about 22%;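 also: 0% = DMSO vehicle and 100% = positive control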
The depositor's hits bear a star; . = no result shown. Rows were chosen to be rich in hits. Some 2.3% of all compounds tested hit in one or more screens of this group.

SMILES | SKN-1 inh | MPTP block | MT1-MMP act inh | ATG4B inh | Rh123 counter
Cc1cccc(C)c1NC(=O)CN(C)C(=O)CC1CC2CCC1C2 (stereo unspecified) | 10 | -1 | 4 | -5 | .
Cc1cc(C)nc(NS(=O)(=O)c2ccc(CC(C)C)cc2)c1 | 2 | 2 | 0 | 3 | .
O=C(Cc1cccs1)Nc1nc(-c2ccc(F)cc2F)cs1 | 20 | 73* | -5 | -5 | 91*
Clc1ccc(/C(Cc2nc3ccccc3[nH]2)=N\Nc2ccccc2)cc1 | 7 | 86* | -3 | 6 | 70*
COc1cccc(CN(C)C(=O)CSCC(=O)Nc2cc(C)on2)c1OC | -7 | -1 | 1 | -2 | .
CCn1cc(/C=C(\NC(=O)c2ccccc2F)C(=O)NCCCn2ccnc2)c2ccccc21 | -15 | 1 | -2 | 0 | .
Cc1cc(C(=O)COC(=O)c2ccc[nH]c2=O)c(C)n1-c1ccccc1F | 16 | 1 | -5 | 2 | .
CC(Cc1cccs1)NC(=S)Nc1ccc(Cl)c(Cl)c1 (stereo unspecified) | 8 | 80* | 3 | 6 | 94*
O=C(NCCN1CCC(n2c(=O)[nH]c3ccccc32)CC1)C(c1ccccc1)c1ccccc1 | 0 | -1 | 9 | . | .
CCc1ccc(C2CC3C(CN2S(=O)(=O)c2ccc(C)cc2)C(=O)CC(c2ccc(CC)cc2)N3S(=O)(=O)c2ccc(C)cc2)cc1 (stereo unspecified) | 52 | 0 | -1 | . | .
CCOC(=O)C(C)On1c(-c2ccc(Cl)cc2)nc2ccc([N+](=O)[O-])cc21 (stereo unspecified) | 41* | 89* | -9 | -11 | 108*
c1ccc2c(c1)OCC(CNc1ncnc3sccc13)O2 (stereo unspecified) | -12 | 99* | -5 | -4 | 103*
N#CC(c1ccc(Cl)cc1)c1ccc2c(C(F)(F)F)cc(C(F)(F)F)nc2n1 (stereo unspecified) | 37* | 87* | -17 | 0 | 108*
Cc1cc(OCC(=O)OC(C)C(=O)Nc2ccc(N3CCOCC3)cc2)ccc1Cl (stereo unspecified) | -30 | 1 | 8 | -57 | .
C=CCc1cc(Cl)ccc1OC(=O)Nc1cccc(Cl)c1 | -1 | 93* | 4 | 10 | 97*
COc1cccc(-c2nnc(SCC(=O)OC(C)C)n2Cc2ccco2)c1 | 15 | -2 | 2 | 0 | .
O=C(Nc1nc(-c2ccccc2)cs1)c1ccc(Br)o1 | 22 | 82* | 7 | 27 | 21*
COC(CNC(=S)Nc1ccc([N+](=O)[O-])cc1)OC | -4 | 26 | 5 | -5 | .
CCCCCCCCCn1c2c(c(=N)c3c1CCC3)CCC2 | -13 | 84* | -17 | 10 | 92*
N#C/C(=C(/O)COc1ccc(Cl)cc1)c1nc2ccccc2s1 | -2 | 107* | -6 | -10 | 90*
CC(=O)C1=CCC(c2cccc(Cl)c2)N(S(=O)(=O)c2ccc(C)cc2)C1 (stereo unspecified) | 3 | 0 | 1 | . | .
COc1ccc(CC(N)c2csc(NC(=O)c3cc(C(C)(C)C)oc3C)n2)cc1 (stereo unspecified) | 4 | 0 | -10 | . | .
CCOC(=O)Cc1csc(NC(=O)Nc2ccc(OC(F)(F)F)cc2)n1 | -14 | 84* | -9 | -7 | 68*
NS(=O)(=O)c1ccc(CCNC(=O)CNC(=O)c2ccc(Oc3ccccc3)cc2)cc1 | 12 | -2 | 1 | -7 | .
O=[N+]([O-])c1ccc2nc(-c3ccc(Cl)cc3)n(OCc3ccccc3)c2c1 | 41* | 89* | 3 | 5 | 94*
SMILES | SKN-1 inh | MPTP block | MT1-MMP act inh | ATG4B inh | Rh123 counter
COc1ccc(S(=O)(=O)C(C#N)c2nc3ccccc3nc2N2CCCC(C)C2)cc1 (stereo unspecified) | 1 | 24 | -35 | 8 | .
Cc1ccc(OCCNCC(O)COc2ccccc2)cc1 (stereo unspecified) | 15 | 2 | 4 | -2 | .
C[n+]1ccc(/C=N/Nc2nc(Cl)c(C#N)c(Cl)c2Cl)cc1 | 0 | 103* | 4 | 8 | 76*
C[C@H]1c2cccc(O)c2C(O)=C2C(=O)C3(O)C(O)=C(C(N)=O)C(=O)[C@@H](N(C)C)[C@@H]3[C@@H](O)[C@@H]21 (stereo partly specified) | 1 | 85* | -6 | 32 | 0
CC1=C(C)/C(=N\OS(=O)(=O)c2ccc(C)cc2)C=CC1=O | -3 | 98* | 6 | -5 | 104*
COc1cccc(CC(=O)NC2CCSc3ccccc32)c1 (stereo unspecified) | 6 | -1 | . | 4 | .
COC(=O)c1ccccc1COn1c(=O)c(C)[n+]([O-])c2ccccc21 | 9 | -2 | -22 | -13 | .
CCOc1ccc(C(=O)Nc2ccc(N3CCN(C)CC3)cc2)cc1 | -8 | -1 | -2 | -7 | .
COc1c(Cl)cc(C(=O)NCc2ccco2)cc1Cl | 16 | 7 | -4 | -2 | .
COc1ccc(C(O)Cn2c(=N)n(CCCN(C)C)c3ccccc32)cc1 (stereo unspecified) | 2 | 80* | -3 | 1 | -5

Screens deposited in PubChem BioAssay by Sanford-Burnham Center for Chemical Genomics.
